The list is not random: actives were taken first. Their share in the collection is about 2.7%.
OX1R antag-1: blocks the human orexin 1 receptor. inhibition, % at 5 µM. CHO/OX1R cells, Fluo-8 calcium fluorescence, orexin A. AID 434989. 330,000 tested, 0.43% active;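 active = inhibition above its plate's threshold, mean inhibition of all tested compounds on the plate plus 3 SD, cut at about 37% in these data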;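 note: 0% = orexin A challenge wells and 100% = SB-334867-A antagonist wells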
OXTR ag: agonists of human oxytocin receptor | P30559 | CHO-OTR cells, Fluo-8 calcium fluorescence; normalized: DMSO 0%, oxytocin 100% | activation, % at 3 µM | 320,000 tested, 0.32% active | AID 2435;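 active = activation above the mean of all tested compounds plus 3 SD, cutoff set per screening run, cut at about 20% in these data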;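 note: peak over basal fluorescence ratio from a 100 s FLIPR kinetic read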
Target sequence (P30559 whole entry, looked up): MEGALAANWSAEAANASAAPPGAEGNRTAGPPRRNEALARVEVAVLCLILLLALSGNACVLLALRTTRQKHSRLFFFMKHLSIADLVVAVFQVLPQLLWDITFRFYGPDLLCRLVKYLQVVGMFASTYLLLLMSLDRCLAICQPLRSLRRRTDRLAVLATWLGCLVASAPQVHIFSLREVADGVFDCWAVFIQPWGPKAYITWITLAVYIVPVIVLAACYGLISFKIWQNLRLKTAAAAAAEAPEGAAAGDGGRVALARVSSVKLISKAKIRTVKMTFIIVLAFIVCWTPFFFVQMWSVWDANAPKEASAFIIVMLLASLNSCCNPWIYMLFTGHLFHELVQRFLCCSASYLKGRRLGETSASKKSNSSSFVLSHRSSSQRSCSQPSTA
OX1R antag-2: OX1R (human) antagonism | O43613 | inhibition, % at 6.6 µM | 330,000 tested, 1.8% active | OX1R-expressing cells, FRET antagonist read-out; in the data active = inhibition mostly above about 38%, no sharp cut-off; inactive = mostly below about 40%;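 note: 0% = agonist challenge alone and 100% = reference antagonist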
V1R ag counter: counter-screen for oxytocin receptor agonists: human V1a receptor agonists; CHO-V1R cells, Fluo-8 calcium fluorescence, agonist mode; 0% DMSO, 100% 3 nM vasopressin; activation, % at 3 µM; P37288; 320,000 tested, 0.25% active;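 active = activation above the mean activation of all tested compounds plus 3 SD, per screening run, cut at about 20% in these data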;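 note: signal is peak over basal fluorescence ratio across a 100 second FLIPR read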
CHO parental Ca: counter-screen for OX1R antagonists: effect in parental CHO cells | 330,000 tested, 0.63% active | inhibition, % at 5.6 µM | parental CHO-K1, ATP-induced calcium, Fluo-8 fluorescence;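 active = inhibition above that plate's mean sample inhibition plus 3 SD, cut at about 26% in these data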;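 note: 0% = ATP-challenged DMSO wells and 100% = DMSO wells without ATP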
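Assay system – parental CHO cells · Reagent – ATP stimulus · Detection – intracellular calcium via Fluo-8 no-wash fluorescent dye · Evaluation – percent inhibition of ATP-evoked calcium rise, normalized to controls · Controls – ATP wells versus no-ATP DMSO wells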
OXTR potentiate: potentiators of human oxytocin receptor | P30559 | CHO-OTR cells, Fluo-8 calcium fluorescence, potentiator mode; 0% = oxytocin EC15, 100% = EC100 | activation, % at 3 µM | 320,000 tested, 0.061% active | AID 2445;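 active = activation above that plate's cutoff, the mean activation of tested compounds plus 3 SD, cut at about 6.6% in these data, passing the limit was not always enough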;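 note: 100% uses oxytocin at 75 nM as the full agonist control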
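System: human OTR in CHO cells / Also added: sub-maximal oxytocin, roughly EC15 / Control set: EC15 oxytocin low, 75 nM oxytocin high / Schedule: 6 min compound pre-incubation at room temperature, 100 s kinetic read / Compound: single-point 3.0 µM / Replication: singlicate / Technique: Fluo-8 calcium dye fluorescence / Read-out basis: % activation of max/min ratio relative to oxytocin controls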
An asterisk follows results filed as active.

SMILES	OX1R antag-1	OXTR ag	OX1R antag-2	V1R ag counter	CHO parental Ca	OXTR potentiate
Cc1cc(-c2nnc(SCC(=O)c3ccc(F)cc3)o2)no1	-2.9	-0.2	1.0	0.5	-5.0	-9.8
CC1(c2ccccc2)NC(=O)N(CC(=O)Nc2ccc(S(=O)(=O)Nc3ncccn3)cc2)C1=O (centres undefined)	-8.5	1.7	5.6	-0.1	-0.2	6.1
O=C(/C=C/c1cccc([N+](=O)[O-])c1)NCc1cccnc1	-13.7	0.3	72.2*	1.2	5.2	0.9
CC1=Nc2ccccc2/C1=C/c1sc(=N)n(-c2nccs2)c1O	64.4*	22.9*	41.2	25.7*	46.9*	-11.0
COc1ccc(NC(=O)c2cc3c(=O)n(C)c4ccccc4c3s2)cc1OC	-11.9	0.8	54.2*	0.8	-7.7	0.9
O=C(CN1C(=O)c2cccc([N+](=O)[O-])c2C1=O)N1CCN(S(=O)(=O)c2ccccc2)CC1	23.6	0.7	33.7*	1.0	-18.7	-7.4
Nc1c(Cl)ncnc1N/N=C/c1ccc2ccccc2n1	35.1	-2.0	75.4*	0.8	33.6	4.8
CC(C)N(CCCNC(=O)Cn1c(=O)c2cccn2c2ccccc21)Cc1ccccc1	28.2	0.3	66.3*	-0.2	-20.9	0.8
COc1cc2ccccc2cc1C(=O)N1CC(C)CC(C)C1 (centres undefined)	-34.7	-2.2	15.0	-1.4	0.7	5.0
CCOC(=O)C1CCN(c2ncnc3c2oc2ccccc23)CC1	19.0	11.4	61.8*	6.8	-9.3	-12.1
CNC(=O)COC(=O)c1ccccc1NC(=O)c1ccco1	-5.0	0.8	26.6	-0.6	-14.0	-2.2
C/C(=N\OCC(=O)OCC(=O)NCc1ccccc1)c1ccc2c(c1)OCO2	-9.7	-2.2	9.3	-1.0	-7.2	-2.4
Nc1cccc(C#Cc2ccc3c(c2)C(=O)/C(=C/c2ccsc2)O3)c1	-7.0	-0.1	3.9	-0.4	-18.3	0.7
CC(=O)c1ccc(NC(=O)CSc2nnc(-c3ccco3)o2)cc1	-5.1	0.6	2.1	2.9	8.1	-9.5
Cc1ccccc1NC(=O)CCC(=O)N/N=C/c1ccncc1	-2.5	-0.6	3.7	-0.1	0.2	-0.4
CN(CC(=O)Nc1ccccc1N1CCCC1)S(=O)(=O)c1ccc(F)cc1	-40.8	-2.4	17.7	-0.8	-9.9	4.6
C=CCOC(=O)c1[nH]c2c(c1C)C(=O)CC(c1cc(OC)c(OC)c(OC)c1)C2 (centres undefined)	15.2	11.4	24.4	6.9	33.0*	-21.7
Cc1ccc(NC(=O)COc2ccc(Br)cn2)cc1	-12.2	-0.6	5.7	-0.2	1.2	-2.8
C[C@H](CO)N1C[C@H](C)[C@@H](CN(C)Cc2ccc3c(c2)OCO3)Oc2c(NS(=O)(=O)c3cn(C)cn3)cccc2C1=O	-17.9	0.4	4.6	0.2	-5.9	1.1
COc1ccc2c(c1)c1nnc(SC)nc1n2C	-1.2	-2.0	48.5*	-1.1	-8.3	0.7
O=C(COC(=O)c1ccccc1C(=O)OCC(=O)NCCc1c[nH]c2ccccc12)NCCc1c[nH]c2ccccc12	57.9*	1.8	68.1*	2.4	28.8	-19.8
CC(=O)c1cc(F)ccc1OCC(=O)Nc1ccc2c(c1)OCO2	-6.5	-1.5	13.7	-0.8	-7.0	-8.8
CSCCC(NC(=O)c1ccc([N+](=O)[O-])cc1Cl)C(=O)OC(C)C(=O)NCc1ccco1 (centres undefined)	-22.8	-0.6	49.4*	-0.7	-15.6	1.1
OCCC1CN(CC2CC2)CCN1Cc1ccc(F)c(F)c1 (centres undefined)	1.3	0.0	3.5	0.6	-3.8	-2.0
O=C(CN1C(=O)COc2ccc(Cl)cc21)NCC1CCCO1 (centres undefined)	-10.4	-1.1	9.3	1.1	0.9	-3.0
SMILES	OX1R antag-1	OXTR ag	OX1R antag-2	V1R ag counter	CHO parental Ca	OXTR potentiate
O=S(=O)(c1ccc2[nH]ccc2c1)N1CCCCCC1	-16.4	1.0	0.5	0.7	-15.4	-10.1
CCOc1cc(/C=N/NC(=O)CCn2nnc3ccccc32)ccc1O	-12.4	1.1	45.6*	-0.1	1.6	0.8
O=C1CCN(CCCc2ccccc2)CCN1[C@H](CO)Cc1ccccc1	-31.2	2.3	14.9	0.3	-23.0	-7.4
COc1ccc(/C=C2/SC(=O)N(NS(=O)(=O)c3ccccc3)C2=S)cc1OC	-4.6	1.3	42.8*	0.4	-16.8	1.1
O=C1Nc2ccc(S(=O)(=O)NCC3CCCO3)c3cccc1c23 (centres undefined)	-23.0	0.5	45.5	0.2	-7.9	-10.9
COc1cccc(-n2nnnc2SCC(=O)Nc2ccc(NC(C)=O)cc2)c1	-19.3	0.2	3.5	0.7	-7.2	-1.1
O=C(NNC(=S)NC(=O)c1sc2ccccc2c1Cl)c1ccc(Cl)cc1	1.1	45.7*	3.2	56.8*	-2.6	-9.4
c1ccc(CN2CCN(c3ncnc4c3[nH]c3ccccc34)CC2)cc1	2.8	12.3	32.8	10.2	46.3*	-9.6
CCN(CC)C(=O)Cn1c(=O)n(C)c2ccccc21	-12.7	-0.9	10.3	0.8	-0.6	-7.7
Cn1nc(CC(=O)Nc2ccc3c(c2)OCCO3)c2ccccc2c1=O	47.0*	11.8	51.1	8.3	48.5*	-19.7
N#Cc1c(Cl)nsc1NC(=O)c1ccccc1	-4.6	16.2	61.2*	11.8	7.0	-15.0
N#Cc1cc(Oc2cccc3cccnc23)c(-n2nnc3ccccc32)cc1C#N	45.9*	1.6	17.8	3.2	22.3	-6.4
CCc1ccc(NC(=O)C(NS(=O)(=O)c2cccc3nsnc23)c2ccccc2)cc1 (centres undefined)	-14.3	-1.9	18.7	-0.6	-14.9	-6.9
COc1cccc(-c2nc(NCc3ccco3)c3ccccc3n2)c1O	-19.9	-1.8	29.3	-1.1	-4.5	-13.6
COc1ccc(CNCCc2ccc(Cl)cc2)cc1OCc1ccccc1	2.1	17.7	7.8	17.1	41.8*	-7.3
O=C(NN1C(=O)/C(=C/c2cc([N+](=O)[O-])ccc2O)SC1=S)c1ccccc1O	-8.7	1.2	13.8	0.7	-4.4	-5.6
O=C(O)CC1(CC(=O)Nc2cc(C(F)(F)F)cc(C(F)(F)F)c2)CCCCC1	2.0	2.8	41.9*	3.7	-2.0	-5.2
COc1ccc(CCn2c(C)nc3c(c(=O)c4ccccc4n3C)c2=O)cc1	-19.0	0.1	17.4	2.4	-13.4	-13.1
COc1cc(/C=N/Nc2snc(SC)c2C#N)cc(OC)c1OC	-14.1	2.2	37.0	1.9	-7.8	-15.7
CCOc1ccc2[nH]c3c(N4CCN(c5ccccn5)CC4)ncnc3c2c1	-8.3	-0.4	60.8*	0.4	-9.2	-1.0

Compound activity: PubChem, The Scripps Research Institute Molecular Screening Center
